EC50, MCC and IC50 data for ten compounds are collected here from ChEMBL document CHEMBL1132458, “Potent and selective inhibition of varicella-zoster virus (VZV) by nucleoside analogues with an unusual bicyclic base” (J Med Chem, 1999).

Assay [1] deals with Human alphaherpesvirus 3. As to the kind of experiment: Compound was evaluated for the inhibition of VZV strains of YS. The assay is classed as functional, organism-based.
For assay [2], the system named is Human alphaherpesvirus 3. As to the kind of experiment: Compound was evaluated for the inhibition of VZV (TK-) thymidine kinases Strain YS-R. The class given is functional, organism-based.
Assay [3] has as its system HEL. As to the kind of experiment: Compound was evaluated for the cytotoxicity against HEL cells. The class given is functional. Conditions: Homo sapiens.
The test system of assay [4] is HEL. Kind of assay: Compound was evaluated for the cytotoxicity against HEL cells. The following applies: Homo sapiens.
Assay [5] deals with Human alphaherpesvirus 3. Kind of assay: Compound was evaluated for the inhibition of VZV (TK-) thymidine kinases Strain 07. The class given is functional, organism-based.
In assay [6] the test system is Human alphaherpesvirus 3. As to the kind of experiment: Compound was evaluated for the inhibition of VZV strains of OKA. The assay is classed as functional, organism-based.
Assay [7] concerns Human alphaherpesvirus 3. Kind of assay: Compound was evaluated for the inhibition of VZV (TK-) thymidine kinase-deficient strain YS-R. The class given is functional, organism-based. Put shortly: (§1)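 Confluent human embryonic lung (HEL) fibroblasts were infected with 20 PFU per well of virus for 1–2 h, and then residual virus was removed. Cells were then kept in MEM with 2% inactivated FCS, 1% L-glutamine and 0.3% sodium bicarbonate, plus serial compound concentrations. Plaques were scored after 5 days. EC50 is the concentration cutting plaque formation by 50% versus untreated control.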

Assay [8] has as its system Human alphaherpesvirus 3. Kind of assay: Compound was evaluated for the inhibition of VZV (TK-) thymidine kinase-deficient strain 07. The assay is classed as functional, organism-based. The method, boiled down:
as §1

In the case of `CCCCCCCCCCc1cc2cn([C@H]3C[C@H](O)[C@@H](CO)O3)c(=O)nc2o1`, the EC50 was 8 nM in the assay on Human alphaherpesvirus 3 [1], over 50000 nM with Human alphaherpesvirus 3 [2], over 50000 nM with Human alphaherpesvirus 3 [5] and 15 nM with Human alphaherpesvirus 3 [6]. In the assay with HEL [3], this compound came in with an MCC of over 50 µM. In the assay on HEL [4], this compound came in with an IC50 of over 50000 nM.

As for `CCCCCCCCCc1cc2cn([C@H]3C[C@H](O)[C@@H](CO)O3)c(=O)nc2o1`, the EC50 with Human alphaherpesvirus 3 [1] was 20 nM; in the assay with Human alphaherpesvirus 3 [2] it was over 200000 nM; with Human alphaherpesvirus 3 [5] it was over 200000 nM; with Human alphaherpesvirus 3 [6], 20 nM. In the assay with HEL [3], this compound registered an MCC of over 200 µM. Moreover, the half-maximal inhibitory concentration (IC50) in the assay on HEL [4] was over 200000 nM.

For `CCCCCCCCc1cc2cn([C@H]3C[C@H](O)[C@@H](CO)O3)c(=O)nc2o1`, the EC50 with Human alphaherpesvirus 3 [1] is 24 nM; in the assay with Human alphaherpesvirus 3 [2], over 50000 nM; with Human alphaherpesvirus 3 [5], over 50000 nM; in the assay with Human alphaherpesvirus 3 [6] it was 8 nM. In the assay with HEL [3], this compound yielded an MCC of over 50 µM. Also, in the assay with HEL [4], the IC50 is over 50000 nM.

As to `CCCCCCc1cc2cn([C@H]3C[C@H](O)[C@@H](CO)O3)c(=O)nc2o1`, the EC50 in the assay on Human alphaherpesvirus 3 [1] was 2800 nM; in the assay on Human alphaherpesvirus 3 [7] it was over 50000 nM; in the assay on Human alphaherpesvirus 3 [8], over 50000 nM; in the assay with Human alphaherpesvirus 3 [6], 1300 nM. The compound also came in with an MCC with HEL [3] of 200 µM. The IC50 in the assay on HEL [4] is over 200000 nM.

With `CCCCCCCc1cc2cn([C@H]3C[C@H](O)[C@@H](CO)O3)c(=O)nc2o1`, the half-maximal effective concentration (EC50) in the assay on Human alphaherpesvirus 3 [1] is 390 nM; with Human alphaherpesvirus 3 [2] it was over 50000 nM; with Human alphaherpesvirus 3 [5], over 50000 nM; in the assay on Human alphaherpesvirus 3 [6] it was 170 nM. The compound also yielded an MCC in the assay on HEL [3] of over 50 µM. This compound registered a 50% inhibitory concentration (IC50) in the assay on HEL [4] of over 50000 nM.

For `CCCCCc1cc2cn([C@H]3C[C@H](O)[C@@H](CO)O3)c(=O)nc2o1`, the EC50 is 4600 nM in the assay with Human alphaherpesvirus 3 [1], over 50000 nM in the assay on Human alphaherpesvirus 3 [7], over 50000 nM with Human alphaherpesvirus 3 [8] and 3000 nM with Human alphaherpesvirus 3 [6]. This compound showed an MCC in the assay on HEL [3] of over 50 µM. Moreover, in the assay on HEL [4], the IC50 is over 50000 nM.

For the compound `CCCCCCCCCCCc1cc2cn([C@H]3C[C@H](O)[C@@H](CO)O3)c(=O)nc2o1`, the EC50 was 500 nM in the assay on Human alphaherpesvirus 3 [1], over 50000 nM with Human alphaherpesvirus 3 [2], over 50000 nM with Human alphaherpesvirus 3 [5] and 500 nM in the assay on Human alphaherpesvirus 3 [6]. For the same compound, the MCC with HEL [3] stood at 200 µM. In addition, the IC50 with HEL [4] was over 200000 nM.

Regarding `CCCCCCCCCCCCc1cc2cn([C@H]3C[C@H](O)[C@@H](CO)O3)c(=O)nc2o1`, the EC50 is 1100 nM with Human alphaherpesvirus 3 [1], over 20000 nM in the assay on Human alphaherpesvirus 3 [2], over 50000 nM with Human alphaherpesvirus 3 [5] and 1300 nM with Human alphaherpesvirus 3 [6]. The compound further had an MCC in the assay on HEL [3] of 50 µM. Also, in the assay on HEL [4], the IC50 was over 200000 nM.

The compound `Nc1nc2c(ncn2COCCO)c(=O)[nH]1` [ACYCLOVIR] showed an MCC in the assay on HEL [3] of over 200 µM. In the assay on HEL [4], this compound showed a half-maximal inhibitory concentration (IC50) of over 200000 nM.

Consider `O=c1[nH]c(=O)n([C@H]2C[C@H](O)[C@@H](CO)O2)cc1/C=C/Br` [BRIVUDINE], for which the EC50 in the assay with Human alphaherpesvirus 3 [1] was 6 nM; in the assay on Human alphaherpesvirus 3 [2], over 300000 nM; in the assay on Human alphaherpesvirus 3 [5], 144000 nM; in the assay on Human alphaherpesvirus 3 [6], 3 nM. This compound also showed an MCC with HEL [3] of over 150 µM. In the assay on HEL [4], this compound yielded an IC50 of over 400000 nM.

The EC50 is the concentration that produces a half-maximal response. The low end stands for greater potency, the high end for weaker potency. By IC50 is commonly meant the concentration that gives 50% inhibition. Low values mean greater potency in that assay, high ones weaker potency in that assay.
